Reference: ChEMBL document CHEMBL1140145, “Identification of non-nucleoside DNA synthesis inhibitors of vaccinia virus by high-throughput screening” (J Med Chem, 2008)
The source made the active and inactive calls. The calls are words filed in the database; no cut-off is given here.

How the values were obtained:
Vaccinia virus [1] = assay: Inhibition of Vaccinia virus DNA synthesis in by rapid plate assay; type: functional, organism-based; conditions: Orthopoxvirus vaccinia
[2] = Cytotoxicity against african green monkey BSC1 cells after 20 hrs WST-1 based assay; type: cell-based, BSC-1; conditions: chlorocebus aethiops, read-out: TC50
Summary of the method: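 Uninfected BS-C-1 cells in phenol red-free medium, seeded 5000 (20 h), 1000 (3-day) or 200 (5-day) cells/well, exposed next day to compound in two-fold serial dilutions (top 200 µM; 1% DMSO final) at 37°C. WST-1 added 30 min, A450 read. Triplicates; percent cytotoxicity vs DMSO fitted four-parameter sigmoidal for TC50.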

Vaccinia virus [3] = assay: Antiviral activity against Vaccinia virus WR in BSC1 cells assessed as reduction in plaque formation after 20 hrs; type: functional, organism-based; conditions: Orthopoxvirus vaccinia, BSC-1, 20 h
Vaccinia virus [4] = assay: Antiviral activity against Vaccinia virus WR in BSC1 cells assessed as protection from virus-induced lysis of cell monolayer after 20 hrs; type: functional, organism-based; conditions: Orthopoxvirus vaccinia, BSC-1, 20 h
Vaccinia virus [5] = assay: Antiviral activity against Vaccinia virus WR in BSC1 cells assessed as retention of antiviral potency by measuring exogenous double stranded DNA trapping; type: functional, organism-based; conditions: Orthopoxvirus vaccinia, BSC-1

SMILES | IC50 (Vaccinia virus [1]) | CC50 at 20 h [2] | EC50 (Vaccinia virus [3]) | EC50 (Vaccinia virus [4]) | Activity (Vaccinia virus [5])
CCN1CCN(CCCNC(=O)c2ccc3c(c2)NC(=O)/C(=C\C(=O)c2ccc(OC)cc2)N3)CC1 | 36 µM | > 200 µM |  |  | 
CN(c1ccccc1C(=O)O)S(=O)(=O)c1ccc2c3c(cccc13)C(=O)N2 | 75 µM | > 200 µM |  |  | 
N=C(N)Nc1nc(-c2ccccc2)c2ccccc2n1 | 21 µM | 49 µM | 50 µM |  | 
COc1ccc2c(C)nc(N/C(N)=N/C(C)=O)nc2c1 | 16 µM | 90 µM | 40 µM |  | 
CCN(CC)Cn1nc2c3c(cccc3c1=O)-c1ccccc1-2 | 25 µM | 133 µM | 25 µM | 14 µM | inactive
CN(C)CCOC(=O)c1ccc2[nH]c3c(c2c1)CSCC3 [TIPINDOLE] | 115 µM | > 200 µM | 100 µM |  | 
c1ccc2nc3c(nc2c1)c1ccccc1n3CCN1CCOCC1 | 28 µM | 72 µM | 30 µM |  | 
N#CC1=C(SCc2ccccc2)SC(c2ccccc2O)NC1=O (centres undefined) | 250 µM | > 200 µM | 150 µM |  | 
COC(=O)c1c(NC(=O)c2ccc(OC)cc2)sc2c1CCN(C(C)C)C2 |  | 87 µM | 25 µM | 40 µM | inactive
CN(C)/C=C/C=C1C(=O)CCCC1=O | 86 µM | > 200 µM |  |  | 
Nc1[nH]c(=S)sc1C(=O)Nc1nccs1 | 41 µM | > 200 µM |  |  | 
CN(C)CCN(C(=O)c1ccco1)c1nc2cc3c(cc2s1)OCO3 | 29 µM | > 200 µM | 100 µM |  | 
CN1CCc2c(-c3cccs3)nc(OCc3ccccc3Br)c(C#N)c2C1 | 112 µM | 82 µM | 40 µM |  | 
COc1ccc(Nc2nc(N3CCN(C)CC3)nc3ccccc23)c(OC)c1 |  | 192 µM | 40 µM | 18 µM | inactive
CC1=NN(c2ccccc2)C(=O)/C1=C\c1cn(CC(O)CN2CCCCC2)c2ccccc12 (centres undefined) | 24 µM | 79 µM | 25 µM |  | 
Cc1ccc2oc(=O)c3cc(C(=O)NCCN4CCCCC4C)sc3c2c1 (centres undefined) | 25 µM | 147 µM | 50 µM |  | 
CCOC(=O)c1cc(-c2ccccc2)n(-c2ccc(C(=O)O)cc2)c1C | 120 µM | > 200 µM | 100 µM |  | 
COc1ccc2cc3cc(C(=O)NCCN(C)C)oc3nc2c1 |  | > 200 µM | 75 µM |  | 
C/N=C1/c2c(C)c3cc(OC)ccc3n2CCN1C | 89 µM | > 200 µM | 75 µM |  | 
CCN1CCCC1CNC(=O)c1ccc2c(c1)sc1nc(-c3cccc(OC)c3)cn12 (centres undefined) | 47 µM | 75 µM | 50 µM |  | 
Cc1nc2ccccc2c2oc(C(=O)NCCN(C)C3CCCCC3)cc12 |  | 143 µM | 25 µM | 41 µM | inactive
CN(C)CCNC(=O)c1cc2c(s1)-c1ccc(Cl)cc1SC2 | 37 µM | 3.9 µM | 5 µM |  | 
CCN1CCCC1CNC(=O)c1cc2c(=O)n(C)c3ccccc3c2n1C (centres undefined) |  | 135 µM | 100 µM | 98 µM | inactive
Cc1cc(OCC(=O)NC(Cc2c[nH]c3ccccc23)C(=O)O)cc(C)c1Cl (centres undefined) | 73 µM | > 200 µM | 200 µM |  | 
O=C(/C=C/c1ccco1)/C=C/c1ccco1 | 25 µM | > 200 µM | 75 µM |  | 
O=C(O)c1cc(-c2cccs2)nc2ccc(Br)cc12 | 63 µM | > 200 µM | 100 µM |  | 
O=C(O)c1cc(Cc2ccc(O)c(C(=O)O)c2)ccc1O | 51 µM | > 200 µM |  |  | 

SMILES | IC50 (Vaccinia virus [1]) | CC50 at 20 h [2] | EC50 (Vaccinia virus [3]) | EC50 (Vaccinia virus [4]) | Activity (Vaccinia virus [5])
Oc1ccc(C2(c3ccc(O)cc3)CCCC2)cc1 | 71 µM | 35 µM | 75 µM |  | 
CC1CCN(CCCNC(=O)c2cc3c(=O)n(C)c4ccccc4c3s2)CC1 | 19 µM | 75 µM |  |  | 
C[n+]1ccc(/C=C/c2ccc3c(c2)OCO3)c2ccccc21 | 24 µM | > 200 µM | 75 µM |  | 
Cc1cc2c(cc3c(=O)n(CC(=O)NCCN4CCOCC4)ncn32)s1 |  | 100 µM | 25 µM | 23 µM | inactive
Cc1c(C)n(CCN(C)C)c2ccc(C(=O)OCCN(C)C)cc12 [AMINDOCATE] | 26 µM | > 200 µM | 75 µM |  | 
COc1ccc2c(C)nc(NC(=N)/N=C(\C)c3ccccc3C(=O)O)nc2c1 | 13 µM | 164 µM | 50 µM |  | 
CN1CCN(c2cc(-c3ccc(F)cc3)nc(-c3ccccc3)n2)CC1 |  | 23 µM | 6 µM | 12 µM | inactive
CCN1/C(=C/c2ccc3ccccc3[n+]2CC)Sc2cc(NC(C)=O)ccc21 | 15 µM | > 200 µM | 200 µM |  | 
CN(C)Cc1ccc2ccc3cccc4ccc1c2c34 |  | 20 µM | 10 µM | 25 µM | inactive
O=C(O)c1ccc2c(c1)NC(=O)C(CSCc1ccccc1Cl)N2 (centres undefined) | 450 µM | > 200 µM |  |  | 
CCN1C(=O)/C(=C\C=C\c2ccco2)C(=O)NC1=S | 160 µM | 72 µM | 12 µM |  | 
C=C1C(C(=O)NCc2ccco2)C1C(=O)NCc1ccco1 (centres undefined) | 272 µM | > 200 µM |  |  | 
COC(=O)C(C(=O)OC)C(Nc1ccccc1)c1ccccc1 (centres undefined) | 638 µM | > 200 µM |  |  | 
OCC(O)Cn1c2ccc(Br)cc2c2cc(Br)ccc21 (centres undefined) |  | 29 µM | 10 µM | 23 µM | inactive
CC1=NN(c2cccc(C(=O)O)c2)C(=O)/C1=C\c1ccc(-c2cccc(Cl)c2C)o1 | 14 µM | > 200 µM | 50 µM |  | 
O=C1/C(=C/c2ccc(Br)o2)CC/C1=C\c1ccc(Br)o1 | 95 µM | > 200 µM |  |  | 
COc1ccc(Nc2cc(C(F)(F)F)ccc2Cl)c(C(=O)O)c1 | 29 µM | > 200 µM | 100 µM |  | 
S=c1nc(-c2ccco2)c2c(=S)[nH]c(=S)[nH]c2[nH]1 | 142 µM | > 200 µM |  |  | 
CN(C)CC(O)Cn1c2ccc(Cl)cc2c2cc(Cl)ccc21 (centres undefined) | 12 µM | 17 µM | 10 µM |  | 
c1ccc(CNc2ccc3c(ccc4c5ccccc5[nH]c34)n2)cc1 | 114 µM | 26 µM | 10 µM |  | 
Cc1ccc(C)n1-c1cccc(C(=O)O)c1 | 100 µM | > 200 µM |  |  | 
O=C(O)C1Nc2ccccc2C2C=CCC12 (centres undefined) | > 400 µM | > 200 µM |  |  | 
CN(C)CCCNc1c2c(nc3ccccc13)CCC2 | 32 µM | 172 µM | 50 µM |  | 
O=C1NC(=S)N(c2ccccc2)C(=O)/C1=C\C=C\c1ccco1 | 143 µM | > 200 µM | 50 µM |  | 
O=C1N=C(Nc2cccc(C(=O)O)c2)S/C1=C\c1ccc(-c2ccc(C(=O)O)cc2)o1 | 30 µM | > 200 µM |  |  | 
CC(C)c1ccc(C2Nc3ccc(C(=O)O)cc3C3C=CCC32)cc1 (centres undefined) | 100 µM | > 200 µM | 100 µM |  | 
